Assay results as given in ChEMBL document CHEMBL1926550, “Synthesis and antibacterial activity of naphthyridone derivatives containing mono/difluoro-methyloxime pyrrolidine scaffolds” (2012).
≈ marks a conversion by molar mass, not a printed value.

Legend:
Format in all cases: functional
Staphylococcus aureus [1] = test: Antibacterial activity against methicillin-sensitive Staphylococcus aureus 10-2 after 18 hrs by two fold serial dilution method; conditions: 10-2, 18 h
Outline: (§1)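 Agar two-fold serial dilution in melted Mueller-Hinton agar, final concentrations 128 down to 0.008 μg/mL. Plates inoculated with 10⁴ cfu and incubated at 35 °C for 18 h. MIC taken as the lowest concentration giving no visible growth on the plate.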

Enterococcus faecium [2] = test: Antibacterial activity against Enterococcus faecium 09-5 after 18 hrs by two fold serial dilution method; conditions: 09-5, 18 h; outline: as §1
Pseudomonas aeruginosa [3] = test: Antibacterial activity against Pseudomonas aeruginosa 10-1 after 18 hrs by two fold serial dilution method; conditions: 10-1, 18 h; outline: as §1
Staphylococcus aureus [4] = test: Antibacterial activity against methicillin-sensitive Staphylococcus aureus 10-3 after 18 hrs by two fold serial dilution method; conditions: 10-3, 18 h; outline: as §1
Enterococcus faecalis [5] = test: Antibacterial activity against Enterococcus faecalis 09-1 after 18 hrs by two fold serial dilution method; conditions: 09-1, 18 h; outline: as §1
Enterococcus faecalis [6] = test: Antibacterial activity against Enterococcus faecalis 09-2 after 18 hrs by two fold serial dilution method; conditions: 09-2, 18 h; outline: as §1
Escherichia coli [7] = test: Antibacterial activity against Escherichia coli ATCC 25922 after 18 hrs by two fold serial dilution method; conditions: ATCC 25922, 18 h; outline: as §1
Escherichia coli [8] = test: Antibacterial activity against Escherichia coli 09-1 after 18 hrs by two fold serial dilution method; conditions: 09-1, 18 h; outline: as §1
Staphylococcus aureus [9] = test: Antibacterial activity against methicillin-resistant Staphylococcus aureus 10-1 after 18 hrs by two fold serial dilution method; conditions: 10-1, 18 h
Outline: (§2)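 Agar two-fold serial dilution in melted Mueller-Hinton agar, 128 to 0.008 μg/mL. Plates inoculated with 10⁴ cfu, incubated 35 °C for 18 h. MIC taken as lowest concentration giving no visible growth on the plate.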

Staphylococcus aureus [10] = test: Antibacterial activity against Staphylococcus aureus ATCC 25923 after 18 hrs by two fold serial dilution method; conditions: ATCC 25923, 18 h; outline: as §1
Escherichia coli [11] = test: Antibacterial activity against Escherichia coli 09-2 after 18 hrs by two fold serial dilution method; conditions: 09-2, 18 h; outline: as §1
[12] = test system: Staphylococcus epidermidis; test: Antibacterial activity against methicillin-resistant Staphylococcus epidermidis 10-2 after 18 hrs by two fold serial dilution method; conditions: 10-2, 18 h; outline: as §2
Escherichia coli [13] = test: Antibacterial activity against Escherichia coli 10-3 after 18 hrs by two fold serial dilution method; conditions: 10-3, 18 h; outline: as §1
Escherichia coli [14] = test: Antibacterial activity against Escherichia coli 09-3 after 18 hrs by two fold serial dilution method; conditions: 09-3, 18 h; outline: as §1
Escherichia coli [15] = test: Antibacterial activity against Escherichia coli 10-2 after 18 hrs by two fold serial dilution method; conditions: 10-2, 18 h; outline: as §1
Enterococcus faecium [16] = test: Antibacterial activity against Enterococcus faecium 09-3 after 18 hrs by two fold serial dilution method; conditions: 09-3, 18 h; outline: as §1
Streptococcus pneumoniae = test: Antibacterial activity against Streptococcus pneumoniae 10-1 after 18 hrs by two fold serial dilution method; conditions: 10-1, 18 h; outline: as §1
Staphylococcus aureus [17] = test: Antibacterial activity against methicillin-sensitive Staphylococcus aureus 10-4 after 18 hrs by two fold serial dilution method; conditions: 10-4, 18 h; outline: as §1
Pseudomonas aeruginosa [18] = test: Antibacterial activity against Pseudomonas aeruginosa 10-2 after 18 hrs by two fold serial dilution method; conditions: 10-2, 18 h; outline: as §1
Klebsiella pneumoniae [19] = test: Antibacterial activity against Klebsiella pneumoniae 10-3 after 18 hrs by two fold serial dilution method; conditions: 10-3, 18 h; outline: as §1
Pseudomonas aeruginosa [20] = test: Antibacterial activity against Pseudomonas aeruginosa ATCC 27853 after 18 hrs by two fold serial dilution method; conditions: ATCC 27853, 18 h; outline: as §1
[21] = test system: Staphylococcus epidermidis; test: Antibacterial activity against methicillin-resistant Staphylococcus epidermidis 10-1 after 18 hrs by two fold serial dilution method; conditions: 10-1, 18 h; outline: as §2
Pseudomonas aeruginosa [22] = test: Antibacterial activity against Pseudomonas aeruginosa 10-3 after 18 hrs by two fold serial dilution method; conditions: 10-3, 18 h; outline: as §1
Staphylococcus aureus [23] = test: Antibacterial activity against methicillin-resistant Staphylococcus aureus 10-4 after 18 hrs by two fold serial dilution method; conditions: 10-4, 18 h; outline: as §2
[24] = test system: Staphylococcus epidermidis; test: Antibacterial activity against methicillin-sensitive Staphylococcus epidermidis 10-2 after 18 hrs by two fold serial dilution method; conditions: 10-2, 18 h; outline: as §1
Enterococcus faecium [25] = test: Antibacterial activity against Enterococcus faecium 09-4 after 18 hrs by two fold serial dilution method; conditions: 09-4, 18 h; outline: as §1
Klebsiella pneumoniae [26] = test: Antibacterial activity against Klebsiella pneumoniae 09-2 after 18 hrs by two fold serial dilution method; conditions: 09-2, 18 h; outline: as §1
Enterococcus faecium [27] = test: Antibacterial activity against Enterococcus faecium 09-6 after 18 hrs by two fold serial dilution method; conditions: 09-6, 18 h; outline: as §1
Staphylococcus aureus [28] = test: Antibacterial activity against methicillin-sensitive Staphylococcus aureus 10-5 after 18 hrs by two fold serial dilution method; conditions: 10-5, 18 h; outline: as §1
Enterococcus faecium [29] = test: Antibacterial activity against Enterococcus faecium 09-2 after 18 hrs by two fold serial dilution method; conditions: 09-2, 18 h; outline: as §1
Staphylococcus aureus [30] = test: Antibacterial activity against methicillin-sensitive Staphylococcus aureus 10-1 after 18 hrs by two fold serial dilution method; conditions: 10-1, 18 h; outline: as §1
Staphylococcus aureus [31] = test: Antibacterial activity against methicillin-resistant Staphylococcus aureus 10-3 after 18 hrs by two fold serial dilution method; conditions: 10-3, 18 h; outline: as §2
Staphylococcus aureus [32] = test: Antibacterial activity against methicillin-resistant Staphylococcus aureus 10-2 after 18 hrs by two fold serial dilution method; conditions: 10-2, 18 h; outline: as §2
Enterococcus faecium [33] = test: Antibacterial activity against Enterococcus faecium 09-1 after 18 hrs by two fold serial dilution method; conditions: 09-1, 18 h; outline: as §1
[34] = test system: Staphylococcus epidermidis; test: Antibacterial activity against methicillin-sensitive Staphylococcus epidermidis 10-1 after 18 hrs by two fold serial dilution method; conditions: 10-1, 18 h; outline: as §1
Staphylococcus aureus [35] = test: Antibacterial activity against methicillin-sensitive Staphylococcus aureus 10-6 after 18 hrs by two fold serial dilution method; conditions: 10-6, 18 h; outline: as §1
Klebsiella pneumoniae [36] = test: Antibacterial activity against Klebsiella pneumoniae 10-1 after 18 hrs by two fold serial dilution method; conditions: 10-1, 18 h; outline: as §1
Escherichia coli [37] = test: Antibacterial activity against Escherichia coli 10-1 after 18 hrs by two fold serial dilution method; conditions: 10-1, 18 h; outline: as §1

Compound CC1(CN)CN(c2ccc3c(=O)c(C(=O)O)cn(C4CC4)c3n2)C/C1=N\OCF (racemic) has an MIC (Staphylococcus aureus [1]) of 32 µg/mL (≈ 79.3 µM), an MIC (Enterococcus faecium [2]) of 32 µg/mL (≈ 79.3 µM) and an MIC (Pseudomonas aeruginosa [3]) of 0.5 µg/mL (≈ 1.24 µM). The MIC (Staphylococcus aureus [4]) was 0.015 µg/mL (≈ 0.0372 µM), the MIC (Enterococcus faecalis [5]) was 32 µg/mL (≈ 79.3 µM) and the MIC (Enterococcus faecalis [6]) was 0.015 µg/mL (≈ 0.0372 µM). For the same compound, the MIC (Escherichia coli [7]) was 0.015 µg/mL (≈ 0.0372 µM), the MIC (Escherichia coli [8]) was greater than 128 µg/mL and the MIC (Staphylococcus aureus [9]) was 128 µg/mL (≈ 317 µM). It also gave an MIC (Staphylococcus aureus [10]) of 0.03 µg/mL (≈ 0.0744 µM), an MIC (Escherichia coli [11]) greater than 128 µg/mL and an MIC [12] of 8 µg/mL (≈ 19.8 µM). The MIC (Escherichia coli [13]) was 128 µg/mL (≈ 317 µM), the MIC (Escherichia coli [14]) was greater than 128 µg/mL and the MIC (Escherichia coli [15]) was 1 µg/mL (≈ 2.48 µM). The MIC (Enterococcus faecium [16]) was 2 µg/mL (≈ 4.96 µM), the MIC (Streptococcus pneumoniae) was 0.015 µg/mL (≈ 0.0372 µM) and the MIC (Staphylococcus aureus [17]) was 0.015 µg/mL (≈ 0.0372 µM). It also gave an MIC (Pseudomonas aeruginosa [18]) of 64 µg/mL (≈ 159 µM), an MIC (Klebsiella pneumoniae [19]) of 2 µg/mL (≈ 4.96 µM) and an MIC (Pseudomonas aeruginosa [20]) of 1 µg/mL (≈ 2.48 µM). For the same compound, the MIC [21] was 4 µg/mL (≈ 9.92 µM), the MIC (Pseudomonas aeruginosa [22]) was 8 µg/mL (≈ 19.8 µM) and the MIC (Staphylococcus aureus [23]) was 128 µg/mL (≈ 317 µM). It also gave an MIC [24] of 64 µg/mL (≈ 159 µM), an MIC (Enterococcus faecium [25]) of 0.5 µg/mL (≈ 1.24 µM) and an MIC (Klebsiella pneumoniae [26]) greater than 128 µg/mL. The MIC (Enterococcus faecium [27]) was 0.5 µg/mL (≈ 1.24 µM), the MIC (Staphylococcus aureus [28]) was 0.03 µg/mL (≈ 0.0744 µM) and the MIC (Enterococcus faecium [29]) was 32 µg/mL (≈ 79.3 µM). For the same compound, the MIC (Staphylococcus aureus [30]) was 0.5 µg/mL (≈ 1.24 µM), the MIC (Staphylococcus aureus [31]) was 128 µg/mL (≈ 317 µM) and the MIC (Staphylococcus aureus [32]) was 8 µg/mL (≈ 19.8 µM). It also gave an MIC (Enterococcus faecium [33]) of 32 µg/mL (≈ 79.3 µM), an MIC [34] of 4 µg/mL (≈ 9.92 µM) and an MIC (Staphylococcus aureus [35]) of 0.03 µg/mL (≈ 0.0744 µM). It also gave an MIC (Klebsiella pneumoniae [36]) of 0.25 µg/mL (≈ 0.62 µM) and an MIC (Escherichia coli [37]) greater than 128 µg/mL.
